# Data published in article PMC10120002 (Proceedings of the National Academy of Sciences of the …, 2023).
# Ends that are not written are not given here.
# Target: recombinant Cdk5/p25 complex (Homo sapiens, UniProt Q00535+Q15078)
# Assay: IP-linked Cdk5 kinase assay, recombinant Cdk5/p25, histone H1
# Format: biochemical
# Conditions: recombinant Cdk5/p25, overnight incubation, vs solvent control
# How it was run: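 Recombinant Cdk5/p25 complex incubated overnight with test peptide or solvent control, then immunoprecipitated with anti-Cdk5 antibody overnight at 4 °C. The immunocomplex was used for a kinase reaction with histone H1 as substrate and ³²P label, resolved on 12% SDS-PAGE, dried, and exposed to film for several hours. ³²P-histone H1 band intensity was quantified, with Coomassie staining as loading check. Six replicates from two independent experiments.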
# Chain of recombinant Cdk5/p25 complex (Q00535 whole entry): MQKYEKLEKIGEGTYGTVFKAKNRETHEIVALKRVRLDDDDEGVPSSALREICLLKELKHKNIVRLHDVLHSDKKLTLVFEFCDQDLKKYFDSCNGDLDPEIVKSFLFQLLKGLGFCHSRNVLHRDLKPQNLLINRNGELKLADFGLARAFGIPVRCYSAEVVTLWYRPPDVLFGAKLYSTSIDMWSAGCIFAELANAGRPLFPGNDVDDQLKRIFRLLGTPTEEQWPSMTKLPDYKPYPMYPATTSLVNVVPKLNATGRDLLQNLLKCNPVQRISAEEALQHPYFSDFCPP
# Chain of recombinant Cdk5/p25 complex (Q15078 99-307 limits assumed): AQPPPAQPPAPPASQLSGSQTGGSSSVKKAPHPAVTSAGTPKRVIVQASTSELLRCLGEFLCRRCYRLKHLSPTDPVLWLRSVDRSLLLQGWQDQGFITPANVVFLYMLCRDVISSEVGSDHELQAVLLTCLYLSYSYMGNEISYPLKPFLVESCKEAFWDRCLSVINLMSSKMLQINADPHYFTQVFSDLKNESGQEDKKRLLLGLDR
sequence,measurement,value
ARAFGIPVRCYS [Cdk5i],reduction of histone H1 phosphorylation by Cdk5/p25,~ 22%
